Yeast fitness data for 167 variants are collected here from the RNAGym collection of RNA variant scans (doi:10.1126/science.aae0568).

To fix the notation:
B1: tRNA (parent)
chain: GUUCCGUUGGCGUAAUGGUAACGCGUCUCCCUCCUAAGGAGAAGACUGCGGGUUCGAGUCCCGUACGGAACG

This sample holds only a part of the variants without activity.

Variants of B1 are the subject of this series. The series can be described thus: yeast fitness relative to wild type (ratio to wild type); higher = fitter; tRNA-Arg(CCU), competitive growth, 37 C, YPD. In outline: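 Changes in genotype frequencies gave Darwinian fitness relative to wild type. Frequencies were read by 100-nucleotide paired-end sequencing of gene amplicons before and after pooled Saccharomyces cerevisiae strains, carrying tRNA-Arg(CCU) gene variants at the native locus, were competed in YPD at 37°C for 24 hours in six replicates. A genotype was kept only with ≥ 100 starting reads, and estimates < 0.5 were set to 0.5.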
Turning to U13C U16G A65G, the yeast fitness came to 0.572.

As to U13C C31U A43G C60G, the yeast fitness is at most 0.5. Under U13G C24A A45G stands at most 0.5; under U13C U47C C62G, at most 0.5. The result for U13C C22U G38C A57C reads 0.599; that for U13C C22U G38C A57U, at most 0.5. Under U13C A40U A69U stands 0.793; under U13C C49G C62U, 0.533; under U13C U47A C62U, 0.596. Take U13C G25C A40C: the yeast fitness came to 0.667. Under U13C C22U G38C A70U stands at most 0.5; under U13C G38C A43C G51C G56C A69G, at most 0.5. Under U13G U35C G38A A42U G58C stands at most 0.5; under U13C C30A G38A C55A A65C, at most 0.5. Under U13G C29U C33U stands 0.57.

With U13C C27U C55A A69U, the yeast fitness was at most 0.5.

With U13C A42G C61G, the yeast fitness is at most 0.5.

Turning to U13G C46U, the yeast fitness came to 0.895. Under U13G U16G C31G C49U stands at most 0.5; under U13C A42U U47C G51A A70C, at most 0.5; under U13G A57U, 0.6. For U13C A42U U54C, the yeast fitness is 0.592.

As for U13G U53C G67C, the yeast fitness came out at 0.771. Under U13C C27U A69U stands 0.648; under U13C C29U C31U U54G A65U G67A, at most 0.5. The result for U13G C24U C34A C49U G63A reads 0.554. The result for U13G A14C A42U G51A U54A G56A reads at most 0.5; that for U13C A36C G67U, 0.637; that for U13C C30U A40G C55A G63C A65C, at most 0.5. Take U13C A20U C62U: the yeast fitness stood at 0.731. Under U13C A20G C46U stands 0.66; under U13G C30G A40G, at most 0.5; under U13C G25C C60U C62U, at most 0.5. Under U13C A21G U35A C55U A65G stands at most 0.5; under U13G A14G G17A G39C, 0.758. Consider U13C C22U C27U A37C, for which the yeast fitness stood at 0.563. Under U13C A36C C61A stands 0.651; under U13C A42U, 0.923. For the variant U13C A42C, the yeast fitness was 0.932.

With U13G G25A A69U, the yeast fitness turned out to be 0.798. Under U13C U47A G68A stands at most 0.5; under U13G A45U, 0.964; under U13C A15G A65C, 0.583. For the variant U13G C49U, the yeast fitness turned out to be 0.693. In the case of U13C G50A, the yeast fitness stood at 0.874. The result for U13G G48A C62G A69U reads 0.599. The result for U13C U26C reads 0.809; that for U13C G48A C61G A69C, 0.594. Under U13G G58A stands 1.08; under U13G G58C, 0.969; under U13C A36U C62G A65G, 0.671.

Regarding U13C G51C U54C, the yeast fitness was at most 0.5. The result for U13G C49U U59C reads at most 0.5; that for U13C C61A G67A, at most 0.5. Turning to A14C A15C C27U C29A C34G G39A G50C, the yeast fitness is at most 0.5. On to U13G G39C A69U, for which the yeast fitness was 0.625. As to U13C G56A C66U, the yeast fitness amounted to 0.696. On to U13C C55U, for which the yeast fitness was 0.837. The result for U13C A37G reads 0.694; that for U13C A37C, 0.713; that for U13G U16C G39C A65G, at most 0.5. Under U13C G68A stands 0.785.

On to U13C G44A A69U, for which the yeast fitness came out at 0.696. As for U13C G38C A40U C49A C66A, the yeast fitness is at most 0.5. The result for U13C G48C G50A reads at most 0.5.

On to U13G C31A C66U, for which the yeast fitness stood at 0.814. Under U13C C27A stands 0.963; under U13G C22U A70C, 0.748.

As to U13G C22U A70U, the yeast fitness stood at 0.751. The result for U13G G38C A42G G56C U59A A70U reads at most 0.5.

As to U13G U28A C55G C66A, the yeast fitness was 0.63. Under U13C U19A A21U C24A U54C U59C A69G stands at most 0.5; under U13G U16C C55A, at most 0.5. Under U13C G38C A43C G51C G56C stands 0.531; under U13G C27A G52C C55A C62G, 0.601. Under U13C A43G A45U stands 0.587; under U13C U19G A20G C31U G44A, at most 0.5. In the case of U13G C31U U35A G51A A69U A70G, the yeast fitness is at most 0.5. On to U13G C27G, for which the yeast fitness is 0.537. Under U13C A43G stands 0.984; under U13C C29G A36G G41A G48C, at most 0.5. Under U13C A36G A40C stands 0.61; under U13C C55U A65U, at most 0.5. The result for U13C C31U A57G C60U U64A C66A A69C reads at most 0.5; that for U13C A45C G50U A57G, at most 0.5; that for U13C U64C, 1.04.

Consider U13C C49G G50C A65U, for which the yeast fitness was at most 0.5. Under U13G C22U C31A C62U A65C stands at most 0.5; under U13G A14C A40C A42U, at most 0.5; under U13C A43G G52C, at most 0.5.

As to U13G G18A G39C A69U, the yeast fitness was at most 0.5. The result for U13C C60U reads 0.725; that for U13C C60A, 0.685. Under U13C C29A G51C stands 0.624; under U13C U16G A70U, 0.595. The result for U13G U32A C60A G63A reads at most 0.5; that for U13G G39C C46U, 0.535. For U13C C31U U54C G58C C61A A69U, the yeast fitness was at most 0.5. The result for U13G U32A G48C G51A C61U A69G reads at most 0.5; that for U13G C24G, 0.539; that for U13G C24A, 0.602.

Consider U13C A15G C22G, for which the yeast fitness was 0.571.

Turning to U13C G23C C49U, the yeast fitness was at most 0.5. For U13C C31U G58C C61A A69U, the yeast fitness was at most 0.5. Under U13C C24G G38C stands 0.592; under U13G U47A, 0.976. Under U13C A36C stands 0.643; under U13C A36G, 1.01; under U13C G25A C31U, 0.749.

Take U13G G44A C46U A69C: the yeast fitness came to 0.646.

As to U13G A21U, the yeast fitness was determined as 1.09.

Regarding U13C A20G C46U U47A A70U, the yeast fitness was at most 0.5. The result for U13C A15U U16A U19A C34U G67A G68C reads at most 0.5; that for U13C C49U, 1.01. Consider U13C C49G, for which the yeast fitness came to 0.896. Under U13C C55A A65U stands at most 0.5; under U13C G56A, 1.04; under U13C G56C, 0.549. Under U13C C22A C29U stands at most 0.5; under U13G C55G C60A, at most 0.5.

As to U13C C33A A36U, the yeast fitness is at most 0.5. Under U13C A70U stands 0.945. Under U13C A70G stands 1.03; under U13C G63A, 0.937. Under U13G A20U U59A C66U stands at most 0.5; under U13C A37G C60A A65U, at most 0.5. Regarding U13C C30U C33U A69U A70G, the yeast fitness came to 0.568. The result for U13C G23C reads 0.511; that for U13G A20U U59A, at most 0.5; that for U13C C22U A45U G48A C55A, at most 0.5. Under U13G C29U C31U U35A A57C stands at most 0.5; under U13C G23C A70G, 0.585; under U13C A14U A36U G38A A43U G67A, at most 0.5.

On to U13G U28A U53C C55G C66A, for which the yeast fitness is at most 0.5. The result for U13C C22G G38C A45U C49G reads at most 0.5. Consider U13C A43U A70C, for which the yeast fitness turned out to be 0.679.

Take U13C G25A A69U: the yeast fitness is 0.767.

As to U13C C30U C33U, the yeast fitness was determined as 0.537. As to U13G C22U U28C C31A, the yeast fitness was at most 0.5.

As to U13C U28C G48A C61G A69C, the yeast fitness is at most 0.5. Under U13G A20G C22G stands 0.581; under U13C C46G C62G, at most 0.5. Under U13C A21G U28C C31G stands 0.539; under U13C C31A G56C, 0.57; under U13C C24G C60G, at most 0.5. The result for U13C C60G A69C reads at most 0.5.

Turning to U13C C46U G48A, the yeast fitness was found to be 0.732. For the variant U13C U28C U47C C55A, the yeast fitness amounted to 0.545. The result for U13C A36U G51C reads at most 0.5; that for U13G U35G A40G C66U, 0.526; that for U13G C49A C55U C60U C61U, at most 0.5. The result for U13C C29U reads 0.831; that for U13C C31G C33A C66A, at most 0.5. The result for U13G A21U C22A G25A G52U reads at most 0.5. U13G C33G A40G C60A: the yeast fitness was at most 0.5. The result for U13C C22U C27U A37C A57G reads at most 0.5.

Turning to U13C A20G C49U C66U A70C, the yeast fitness was at most 0.5. Under U13C A57C stands 0.67. The result for U13G C29U reads 0.769. Under U13G C29A stands 0.571; under U13C C31U G41C C61U, 0.53; under U13C C24A, 0.69. For the variant U13C C24U, the yeast fitness was found to be 1.01.

Regarding U13C A21G C31G, the yeast fitness came to 0.754. For the variant U13C A20C A42U, the yeast fitness came out at 0.558. The result for U13C U47C G56C reads 0.544; that for U13C A21G, 1.09.
